Series [1] is described as follows: folding enthalpy; higher = less favourable; fluorescence melt of hairpins on a sequencing array, two-state fit. As to conditions: sodium 0.088 M. In outline:
(§1)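 Cy3 signals were normalised both to pre-quench Cy3 and to control constructs. They came from library hairpins carrying annealed Cy3 and quencher oligos on a sequenced MiSeq flow cell, imaged in 50 mM Na-HEPES pH 8.0, 25 mM NaCl, in 2.5 °C steps up to 60 °C. Bootstrapped two-state fits gave melting temperature and folding enthalpy, and four replicates were combined by inverse variance. Fitted temperatures were then raised by 9.35 °C to match UV melts.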

Series [2] in a line: melting temperature; fluorescence melt of hairpins on a sequencing array, two-state fit, raised by 9.35 °C to match UV melts. As to conditions: sodium 0.088 M. In outline:
as §1

Regarding GCGGTGCGAAAGCGTCGC (((..((....))..))), in series [1], the folding enthalpy was -32.6 kcal/mol. The Tm in series [2] was determined as 65.1 °C.
For GCGAGGCGAAAGCATGGC ((.(.((....)).).)) the same measures were -16.4 kcal/mol and 49.3 °C.
For GATCCATCCCTGGATC ((((((....)))))) the same measures were -35.4 kcal/mol and 51 °C.
On the same counts, the results for GTCTGGGGAAACTCAGGC (.(((.(....).))).) are -23.3 kcal/mol and 35.8 °C.
As to GGCTGAGCGAAAGCTGCC (((..(((....)))))), the folding enthalpy in series [1] was -20 kcal/mol. Besides, the Tm in series [2] turned out to be 51.6 °C.
On the same counts, the results for GCGAGGGGAAACCCCCAC (.(.(((....))).).) are -10.9 kcal/mol and 28.6 °C.
For GCAAGCGGAAACGTTTGC ((((.((....)).)))) the same measures were -38.5 kcal/mol and 53.5 °C.
On to GGGATTGGAAACAGTCTC (.((.((....)).)).), for which, in series [1], the folding enthalpy was -13 kcal/mol. Besides, in series [2], the Tm stood at 27.7 °C.
In the case of GTGGACGAAAGTCGCCAC ((((((....)))..))), the folding enthalpy in series [1] was -18 kcal/mol. For the same sequence, the Tm in series [2] worked out at 43 °C.
For the sequence GCCCACGAAAGTGTGGGC ((((((....)))..))), in series [1], the folding enthalpy is -31.5 kcal/mol. The Tm in series [2] was determined as 68 °C.
With GTCAACGAAAGTTCCGAC ((((((....)))..))), in series [1], the folding enthalpy is -9.76 kcal/mol. The Tm in series [2] was determined as 20.9 °C.
Take GCTCGGGGAAACCCGGGC ((.((((....)))).)): the folding enthalpy in series [1] is -34.6 kcal/mol. Moreover, the Tm in series [2] was 59.2 °C.
For GAGGAGGGAAACCTCCCC (.(((((....))))).) the same measures were -11.8 kcal/mol and 40.9 °C.
For GGCATGGAAACATGCC ((((((....)))))) the same measures were -34.9 kcal/mol and 67.3 °C.
Take CGTATCGGAAACGAACG (((.(((....)))))): the folding enthalpy in series [1] was -24.5 kcal/mol. Also, the Tm in series [2] amounted to 36.2 °C.
On the same counts, the results for GATATGACGAAAGTCATC (((..(((....)))))) are -10.7 kcal/mol and 33.3 °C.
As for GTAGCAGGAAACTGCTAC (((((((....))))))), in series [1], the folding enthalpy is -32.7 kcal/mol. Also, in series [2], the Tm was 66.2 °C.
For GCAGCACCGAAAGGTTGC (((..(((....)))))) the same measures were -14 kcal/mol and 43.9 °C.
For GATCAGAGCACTGATC ((((((....)))))), in series [1], the folding enthalpy is -36.5 kcal/mol. Further, the Tm in series [2] was found to be 49.3 °C.
In the case of GTGTTCGAAAGAACAC ((((((....)))))), the folding enthalpy in series [1] is -31.5 kcal/mol. In series [2], the Tm came out at 68.6 °C.
For GATCCCCACGGGATC ((((((...)))))) the same measures were -34.9 kcal/mol and 63.4 °C.
On the same counts, the results for GGTCGTGGAAACGCGACC (((((.(....).))))) are -50.9 kcal/mol and 60 °C.
As to GGTAACGAAAGTTTACC ((((((....))).))), the folding enthalpy in series [1] is -22.4 kcal/mol. Further, the Tm in series [2] was 43.3 °C.
For GATAGCCGAAAGGCCATC (((.(((....))).))) the same measures were -13.8 kcal/mol and 39.6 °C.
Take GCATAGGGAAACTTGTGC (((.(.(....).).))): in series [1], the folding enthalpy was -13 kcal/mol. For the same sequence, the Tm in series [2] was 29.9 °C.
For GAACTGCGAAAGCATTC (((.(((....)))))) the same measures were -11.7 kcal/mol and 30.9 °C.
For GACGGGAAACCGTC (((((....))))) the same measures were -29 kcal/mol and 58.6 °C.
On the same counts, the results for GACGAGGAAACTCGTC ((((((....)))))) are -41.1 kcal/mol and 61.2 °C.
As for GGATGTGCGAAAGCATCC (((..(((....)))))), in series [1], the folding enthalpy is -17.6 kcal/mol. In addition, in series [2], the Tm was determined as 45.8 °C.
Regarding GCTCCAGGAAACTGGAAC (.(((((....))))).), the folding enthalpy in series [1] is -18.7 kcal/mol. For the same sequence, the Tm in series [2] came to 38.3 °C.
On the same counts, the results for GGCTGCGAAAGCAGAGCC ((((((....)))..))) are -16.3 kcal/mol and 60.1 °C.
On the same counts, the results for GATCTGGATCAGATC ((((((...)))))) are -29.6 kcal/mol and 47.9 °C.
For GCTTACGGAAACGTAGGC ((.((((....)))).)) the same measures were -27.2 kcal/mol and 50 °C.
Turning to GACATTACGAAAGTAGTC (((..(((....)))))), in series [1], the folding enthalpy is -14.8 kcal/mol. In series [2], the Tm was 27.4 °C.
With GGTAATGGAAACATTACC (((((((....))))))), in series [1], the folding enthalpy is -42.8 kcal/mol. Besides, in series [2], the Tm was 55.9 °C.
On the same counts, the results for GCAGCCGAAAGGCGGTGC ((((((....)))..))) are -15 kcal/mol and 57.1 °C.
Regarding GATCGCCAATGCGATC ((((((....)))))), the folding enthalpy in series [1] is -38.1 kcal/mol. The Tm in series [2] was determined as 65.3 °C.
GATCGGGGACCGATC ((((((...)))))): the folding enthalpy in series [1] was -37.2 kcal/mol. In series [2], the Tm came to 66.8 °C.
On the same counts, the results for GATCCGAGCCGGATC ((((((...)))))) are -44.5 kcal/mol and 56.3 °C.
For CGAGTCGGAAACGATTCG (((.(((....))).))) the same measures were -47.2 kcal/mol and 50.4 °C.
For GTCTACGAAAGTAAGGAC ((((((....)))..))) the same measures were -19.5 kcal/mol and 31.2 °C.
For the sequence GTTTAGGGAAACCCAAAC ((((.((....)).)))), the folding enthalpy in series [1] is -24.7 kcal/mol. Besides, the Tm in series [2] amounted to 33.2 °C.
In the case of GTACTCGGAAACGAGCAC ((.((((....)))).)), the folding enthalpy in series [1] was -19.3 kcal/mol. Moreover, the Tm in series [2] turned out to be 48.6 °C.
On the same counts, the results for GCGTGCCACGC ((((...)))) are -21.3 kcal/mol and 57.9 °C.
For TACCGGAAACGGTA (((((....))))) the same measures were -16 kcal/mol and 50.2 °C.
As to GCACGGCGAAAGCAGAGC ((.(.((....)).).)), the folding enthalpy in series [1] is -20 kcal/mol. For the same sequence, the Tm in series [2] was 53 °C.
On to GCGAACGAAAGTTATCGC ((((((....)))..))), for which the folding enthalpy in series [1] was -23.1 kcal/mol. In addition, the Tm in series [2] was found to be 44.1 °C.
On the same counts, the results for GCAATGCGAAAGCCTAGC ((.(.((....)).).)) are -11.2 kcal/mol and 26.8 °C.
In the case of GGTTTTCCGAAAGGAACC (((..(((....)))))), in series [1], the folding enthalpy is -12.1 kcal/mol. The Tm in series [2] is 31.1 °C.
On the same counts, the results for GGCTGTGGAAACGCAGTC (.(((.(....).))).) are -23.4 kcal/mol and 42.4 °C.
For GCGTCCGAAAGGAGCCGC ((((((....)))..))) the same measures were -16.9 kcal/mol and 50.1 °C.
Consider GATCTTTAGTAAGATC ((((((....)))))), for which the folding enthalpy in series [1] is -29.9 kcal/mol. Further, the Tm in series [2] was determined as 40 °C.
Take GATCATCTGTATGATC ((((((....)))))): the folding enthalpy in series [1] was -36.2 kcal/mol. Further, in series [2], the Tm was found to be 47.1 °C.
On to GATCTGAGAACAGATC ((((((....)))))), for which, in series [1], the folding enthalpy is -27.5 kcal/mol. In addition, the Tm in series [2] turned out to be 45.1 °C.
For GGTGTTCCGAAAGGAACC (((..(((....)))))) the same measures were -9.16 kcal/mol and 47.7 °C.
For GCTTGCCGAAAGGCCAGC (((.(((....))).))) the same measures were -27.9 kcal/mol and 54.1 °C.
Take GATCCGCTATCGGATC ((((((....)))))): the folding enthalpy in series [1] is -40.2 kcal/mol. The Tm in series [2] stood at 57.2 °C.
For GCGTAGCGAAAGCGGCGC (((..((....))..))) the same measures were -22.4 kcal/mol and 69.1 °C.
For GTATGAGCGAAAGCTTAC (((..(((....)))))) the same measures were -9.43 kcal/mol and 30.1 °C.
On the same counts, the results for GCCAGCGAAAGCTAGGGC ((((((....)))..))) are -31.6 kcal/mol and 52.7 °C.
As for GACACCGGAAACAGTGTC (((((.(....).))))), in series [1], the folding enthalpy was -28.8 kcal/mol. In series [2], the Tm was determined as 44.3 °C.
Consider GATCAGGGAAACCTGATC (((((((....))))))), for which, in series [1], the folding enthalpy is -41.8 kcal/mol. Besides, the Tm in series [2] came to 59 °C.
As to CTATTGAAAAATAG (((((....))))), in series [1], the folding enthalpy is -8.21 kcal/mol. Also, the Tm in series [2] was 23.4 °C.
On the same counts, the results for GATGAACGAAAGTTTATC (((.(((....))).))) are -29.3 kcal/mol and 44.6 °C.
For GGTCGCGGAAACACGACC (((((.(....).))))) the same measures were -41 kcal/mol and 56.9 °C.
On the same counts, the results for GGTCCGGGAAACCAGACC ((((.((....)).)))) are -28.6 kcal/mol and 46.4 °C.
With GCCGACGAAAGTCGCGGC ((((((....)))..))), the folding enthalpy in series [1] is -14.3 kcal/mol. Also, the Tm in series [2] worked out at 59.2 °C.
Turning to GGGGCCGGAAACGACCCC ((((.((....)).)))), in series [1], the folding enthalpy was -44.1 kcal/mol. In addition, the Tm in series [2] is 59.2 °C.
For GATCGCGAAAGCGACATC ((((((....)))..))), the folding enthalpy in series [1] was -8.3 kcal/mol. In series [2], the Tm was 32.1 °C.
Take GATCCGCAACGGATC ((((((...)))))): the folding enthalpy in series [1] was -33 kcal/mol. In addition, in series [2], the Tm is 55.8 °C.
On the same counts, the results for GATGTACGAAAGTAAATC (((.(((....))).))) are -23.9 kcal/mol and 35.5 °C.
In the case of GCGGCACACCGC ((((....)))), in series [1], the folding enthalpy is -25.5 kcal/mol. The Tm in series [2] is 57.5 °C.
As to GTAAATGCGAAAGCATAC (((..(((....)))))), the folding enthalpy in series [1] was -10.9 kcal/mol. Also, in series [2], the Tm is 29.3 °C.
For GCGTACGAAAGTAGTCGC ((((((....)))..))) the same measures were -25.1 kcal/mol and 45.3 °C.

Values taken from the array DNA melting data of Ke et al. (doi:10.1101/2024.01.08.574731).
